What was measured:
[1] = folding enthalpy; higher = less favourable; fluorescence melt of hairpins on a sequencing array, two-state fit; conditions: sodium 0.088 M
Outline: (§1)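 Melting temperature and folding enthalpy were derived from bootstrapped two-state fits. The fitted temperatures were raised by 9.35 °C to agree with UV melts, and four replicates were combined by inverse variance. The underlying data were Cy3 fluorescence images of library hairpins, with annealed Cy3 and quencher oligos, on a sequenced MiSeq flow cell in 50 mM Na-HEPES pH 8.0, 25 mM NaCl, taken in 2.5 °C steps up to 60 °C, normalised to pre-quench Cy3 and to control constructs.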

[2] = melting temperature; fluorescence melt of hairpins on a sequencing array, two-state fit, raised by 9.35 °C to match UV melts; conditions: sodium 0.088 M
Outline: as §1

Sequence	folding enthalpy [1] [kcal/mol]	Tm [2] [°C]
GCCACAGGAAACCGTGGC (((((.(....).)))))	-43	55.4
GCCACAGGAAACTATGGC ((((.((....)).))))	-31.8	39.3
GCCACAGGAAACTGCGGC (((.(((....))).)))	-56.4	52
GCCACCACGAAAGTGGGC (((..(((....))))))	-9.17	46
GCCACCCCGAAAGGGGGC (((..(((....))))))	-11.4	55.8
GCCACCGAAAGGTAGGGC ((((((....)))..)))	-27.6	52.7
GCCACCGAAAGGTCTGGC ((((((....)))..)))	-19.4	47.4
GCCACCGAAAGGTGAGGC ((((((....)))..)))	-14.1	54.9
GCCACCGGAAACGGCGAC (.(.(((....))).).)	-14.2	34.7
GCCACCGGAAACGGTGAC (.(((((....))))).)	-14	48.8
GCCACGCGAAAGCACGGC (((..((....))..)))	-35.9	61.9
GCCACGCGAAAGCCTGGC ((((.((....)).))))	-30.4	59.6
GCCACGCGAAAGCGTCGC ((.((((....)))).))	-16.1	60.2
GCCACGCGAAAGCTAGGC (((..((....))..)))	-21.9	52.1
GCCACGGGAAACCGTAGC ((.((((....)))).))	-23.2	46.6
GCCACTGGAAACAACGGC (((..((....))..)))	-17.3	27.6
GCCACTGGAAACAATGGC ((((.((....)).))))	-26.7	42.2
GCCACTGGAAACAGTAGC ((.((((....)))).))	-27.7	40.5
GCCACTGGAAACAGTGAC (.(((((....))))).)	-18.9	46.3
GCCACTTCGAAAGAAGGC (((..(((....))))))	-13	35.5
GCCAGAGAAATCTGGC ((((((....))))))	-31.8	64.3
GCCAGCACGAAAGTGGGC (((..(((....))))))	-26.9	50.9
GCCAGCGAAAGCTACGGC ((((((....)))..)))	-19.9	49.8

Sequence	folding enthalpy [1] [kcal/mol]	Tm [2] [°C]
GCCAGCGAAAGCTTAGGC ((((((....)))..)))	-27.3	52
GCCAGCGAAAGCTTGGC ((((((....))).)))	-27.4	63.9
GCCAGCGAAAGCTTGGGC ((((((....)))..)))	-26.7	52.5
GCCAGCGCGAAAGCGGGC (((..(((....))))))	-16.1	61.2
GCCAGCGGAAACGCCAGC ((..(((....)))..))	-13.7	39
GCCAGCGGAAACGCTAGC ((.((((....)))).))	-20.5	49
GCCAGCGGAAACGCTGAC (.(((((....))))).)	-13.7	51.5
GCCAGGCGAAAGCACGGC (((..((....))..)))	-18.3	60.6
GCCAGGCGAAAGCATTGC ((.(.((....)).).))	-13.1	35.7
GCCAGGGGAAACCCTGAC (.(((((....))))).)	-15.4	47.6
GCCAGGGGAAACTCTGGC (((((.(....).)))))	-40.9	56.1
GCCAGGTCGAAAGACGGC (((..(((....))))))	-34.7	53.4
GCCAGTCGAAAGACAGGC (((.(((....))).)))	-29.6	62.8
GCCAGTGCGAAAGCAGGC (((..(((....))))))	-15.7	53.7
GCCAGTGGAAACACTGAC (.(((((....))))).)	-15.8	46.1
GCCATACGAAAGTACGGC (((.(((....))).)))	-37	51.5
GCCATAGGAAACTGTGGC ((((.((....)).))))	-39.1	52.2
GCCATATCGAAAGATGGC (((..(((....))))))	-34.6	48.2
GCCATCCGAAAGGAAGGC (((.(((....))).)))	-31.3	57.9
GCCATCGAAAGATCCGGC ((((((....)))..)))	-19.6	33.2
GCCATCGAAAGATTCGGC ((((((....)))..)))	-21	36.9
GCCATCGAAAGATTGGGC ((((((....)))..)))	-26.8	44.1

— the array DNA melting data of Ke et al. (doi:10.1101/2024.01.08.574731)
